Source: ChEMBL document CHEMBL1123374, “Comparative pharmacology in the rat of ketamine and its two principal metabolites, norketamine and (Z)-6-hydroxynorketamine” (J Med Chem, 1986)

Columns and labels:
[1] = Partition coefficient was expressed as the ratio of the equilibrium concentration in benzene solvent to that in an equal volume of pH 7.4 aqueous buffer; format: ADME
Summary of the method: (§1)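 Compound at 100 µg/mL in organic solvent shaken with equal volume 0.1 M sodium phosphate buffer pH 7.4, 30 min, ambient temperature; phases separated by centrifugation, each quantified by GC against internal standard; coefficient = organic/aqueous concentration ratio; triplicate per solvent, mean ± SEM.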

[2] = Partition coefficient was expressed as the ratio of the equilibrium concentration in n-heptane solvent to that in an equal volume of pH 7.4 aqueous buffer; format: ADME; summary of the method: as §1
[3] = test system: Rattus norvegicus; experiment: Compound was administered to male Sprague-Dawley rats (250-300 g) by intravenous (iv) bolus injection at a dose of 40 mg/kg; format: functional
Summary of the method: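 Male Sprague-Dawley rats (250-300 g) with right jugular vein catheter, 48 h recovery; 40 mg/kg iv bolus as free base in propylene glycol/ethanol/water (40/10/50) or HCl salt in 0.9% saline; controls given vehicle. Anesthesia duration by loss of righting reflex; locomotor activity by stabilimeter, excitation ended at <2 events per 3 min; mean ± SEM, n = 4.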

[4] = Partition coefficient was expressed as the ratio of the equilibrium concentration in chloroform solvent to that in an equal volume of pH 7.4 aqueous buffer; format: ADME; summary of the method: as §1

Compound | Partition coefficient [1] | Partition coefficient [2] | Duration of anesthesia [3] | Duration of increase in SLA [3] | Partition coefficient [4]
CNC1(c2ccccc2Cl)CCCCC1=O (stereo not given) [KETAMINE] | 98.6 | 6.36 | 7.11 min | 24.65 min | 299
NC1(c2ccccc2Cl)CCCCC1=O (stereo not given) [NORKETAMINE] | 52.6 | 1.86 | 3.24 min | 7.15 min | 296
NC1(c2ccccc2Cl)CCC[C@@H](O)C1=O (stereo not given in full) | 1.44 | 0.00963 | 0 min | 0 min | 19.4
